# MrgX1 antagonist = human MrgX1 receptor antagonism, primary screen | MRGX1-HEK293 calcium flux, Fluo-4, BAM8-22 antagonism; stronger effect = lower value | B-score at 10 µM | 310,000 tested, 1.3% active;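 active = calcium-response B-score plate-corrected more than 3 library SD below zero, starting fluorescence within 5 deviations, no agonist response on first addition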;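 also: peak minus trough fluorescence over baseline after final BAM8-22 challenge near maximal dose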
# Target sequence (Q96LB2 whole entry, looked up): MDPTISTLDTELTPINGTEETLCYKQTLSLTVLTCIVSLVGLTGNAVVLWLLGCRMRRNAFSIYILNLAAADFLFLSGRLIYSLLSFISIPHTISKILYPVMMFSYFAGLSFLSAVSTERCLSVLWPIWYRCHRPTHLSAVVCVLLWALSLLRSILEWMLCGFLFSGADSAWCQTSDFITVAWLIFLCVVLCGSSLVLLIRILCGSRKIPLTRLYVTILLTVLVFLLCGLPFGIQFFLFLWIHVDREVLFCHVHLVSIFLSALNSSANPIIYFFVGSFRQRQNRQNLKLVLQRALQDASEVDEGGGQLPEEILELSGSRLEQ
# RGS4 inh = inhibitors of human RGS4. P49798. HEK293 M3R/RGS4 inducible, Fluo-4 calcium flux; stronger effect = higher value; triggered by carbachol at its EC20. B-score at 10 µM. 310,000 tested, 0.45% active;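 active = B-score, a plate-corrected calcium signal, over three deviations above library mean, with baseline fluorescence within five deviations of library mean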;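 also: RGS4 expression induced by doxycycline in cells with stable M3 receptor; B-score is computed from the integrated fluorescence ratio over baseline after carbachol; higher B-score means a larger calcium signal and so more RGS4 inhibition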
# Target sequence (P49798 whole entry, looked up): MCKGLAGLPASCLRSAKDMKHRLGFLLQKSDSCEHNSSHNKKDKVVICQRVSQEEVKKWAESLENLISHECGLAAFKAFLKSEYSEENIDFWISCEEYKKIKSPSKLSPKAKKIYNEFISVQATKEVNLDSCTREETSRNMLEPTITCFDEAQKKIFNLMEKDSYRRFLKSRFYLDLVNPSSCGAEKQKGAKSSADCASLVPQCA
# MrgX1 allo act = human MrgX1 positive allosteric modulation, primary screen; Q96LB2; MrgX1-HEK293, Fluo-4 calcium flux, FDSS; stronger effect = higher value; B-score at 10 µM; 310,000 tested, 0.63% active;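 active = plate-corrected calcium response at least 3 library SD above typical, normal starting fluorescence, not activating the receptor alone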;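 also: compound read alongside a low EC10 to EC30 dose of BAM8-22 agonist; peak minus trough fluorescence over baseline measured at the second addition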
# RGS4 act = potentiators or activators of RGS4. HEK293 M3R/inducible RGS4, carbachol calcium flux Fluo4; stronger effect = lower value. B-score at 10 µM. 310,000 tested, 0.92% active. AID 463111;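 active = B-score of the integrated calcium signal more than 4 SD below the library mean, with starting fluorescence not abnormally high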;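 also: negative B-score means reduced calcium response which marks RGS4 activation or potentiation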
#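 Assay system: HEK293 FlpIn-TREx cells, stable M3R, doxycycline-inducible RGS4 / Probe or stimulus: carbachol, ECmax concentration / Times: overnight RGS4 induction, 30 min dye load 37 °C, 20 min compound RT / Signal: kinetic calcium fluorescence imaging with Fluo4-AM dye, 2 µM / Measure: Agonist-evoked peak-minus-minimum fluorescence over baseline, integrated ratio, B score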
# Kir21 block = inhibitors of mouse Kir2.1 inward-rectifier potassium channel; P35561; HEK293-Kir2.1, FluxOR thallium flux fluorescence; stronger effect = lower value; B-score at 10 µM; 310,000 tested, 0.85% active; AID 1672;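 active = fluorescence ratio B-score at or below minus 3 SD of library scores, with starting-brightness B-score within 2 SD, cut at about -4.2 in these data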;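 also: channel flux triggered by added potassium and thallium sulfate stimulus; B-score of peak minus minimum fluorescence over baseline after thallium stimulus; more negative B-score means stronger Kir2.1 block with less thallium influx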
# MrgX1 ag = activates human MrgX1 receptor signaling | AID 588627 | Q96LB2 | B-score at 10 µM | 310,000 tested, 0.44% active | MrgX1-HEK293 cells, Fluo-4 calcium fluorescence, agonist mode; stronger effect = higher value;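 active = calcium response B-score plate-corrected fluorescence ratio at least 3 library SD, with starting fluorescence B-score inside 5 SD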
#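 Material – MrgX1-expressing HEK293 cells · Input – 15,000 cells seeded per well · Dosing – compound as first of three additions · Times – overnight seeding, then 1 h dark dye loading · Measured by – kinetic Fluo-4 NW fluorescence of intracellular calcium · Read-out – B-scored fluorescence response ratio · Benchmarks – positive and negative control wells on each plate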
# The depositor's hits bear a star; i = inactive; . = not tested or not shown. An excerpt weighted towards active compounds, which were near 4.1% of everything screened.
SMILES,MrgX1 antagonist,RGS4 inh,MrgX1 allo act,RGS4 act,Kir21 block,MrgX1 ag
CC(C)c1ccc(/C=C/C(=O)NC(=S)Nc2ccc(CN3CCOCC3)cc2)cc1,i,i,i,-8.79*,0.04,i
CC(=O)Nc1cccc(NC(=O)c2oc3ccccc3c2C)c1,i,i,i,i,-2.79,i
Cc1cccc(C(=O)NNC(=S)NC(=O)c2ccccc2)c1,i,i,i,i,1.33,186*
Cc1cc(C)cc(-n2c(C)cc(/C=N/NC(=O)c3cccc([N+](=O)[O-])c3C)c2C)c1,i,i,i,-7.35*,0.01,i
O=C(COc1ccccc1)NC(=S)Nc1ccc2c3c(cccc13)CC2,i,i,i,i,0.08,i
CN(CC(=O)Nc1cccc(F)c1)C(=O)c1cc(-c2ccccc2)nc2ccccc12,i,i,i,i,0.71,i
O=C(Cn1nnc2ccccc21)OCC(=O)c1ccccc1,-6.12*,i,i,i,-0.19,i
CC(NC(=O)c1ccccc1NC(=O)c1ccco1)c1ccccc1 (centres undefined),i,i,i,i,-0.09,i
CC(=O)N1CCN(C(=O)CSc2nc3c(cnn3-c3ccccc3)c(=O)[nH]2)CC1,i,i,i,i,1.96,i
c1ccc(C(c2ccccc2)N2CCN(c3nc4ccccc4n4cnnc34)CC2)cc1,i,i,i,-7.25*,1.52,i
COc1cccc(N2CCN(c3ncnc4c3cnn4-c3ccc(C)cc3C)CC2)c1,i,i,i,-6.97*,0.98,i
C/C(=N\NC(=O)C(=O)Nc1cccc(C(F)(F)F)c1)c1ccc(Cl)s1,i,i,i,i,0.27,i
CCOC(=O)C1CCN(c2ncnc3cc(OC)c(OC)cc23)CC1,i,i,i,i,-0.1,i
COc1ccc(CCN(C)C(=O)c2ccc(COc3ccccc3)o2)cc1OC,i,i,i,i,-5.76*,i
CC(C)(C)c1ccc(OCC(=O)NCc2ccco2)c(Br)c1,i,i,i,i,1.06,i
CSc1ccc(CN2CCc3c([nH]c4ccccc34)C2)cc1,i,i,i,i,-2.4,i
Cc1ccccc1N=C(NOCc1ccccc1)c1nonc1N,i,.,i,.,.,i
COc1ccc(-n2c(NC(=O)c3ccco3)c(C#N)c3nc4ccccc4nc32)cc1,i,i,7.11*,i,2.07,i
N#C/C(=C\c1c(Oc2ccc(Cl)cc2)nc2ccccn2c1=O)C(=O)NC1CCS(=O)(=O)C1 (centres undefined),i,i,i,i,-4.43*,i
NNC(=O)c1ccc(CSc2cccc3cccnc23)cc1,-4.58*,i,i,i,0.41,i
CC[C@@H](NS(=O)(=O)c1ccc(C)cc1)C(=O)Oc1ccc2c3c(c(=O)oc2c1)CCC3,i,i,i,i,0.01,i
Cc1ccc(-c2csc3ncnc(-n4nnc5ccccc54)c23)cc1,i,i,i,i,-1.57,i
CC(C)(C)c1ccc(OCC(=O)NNC(=S)NC(=O)c2ccco2)c(Br)c1,i,i,i,-10.4*,1.43,i
Oc1ccccc1/C=N/n1cnn(Cc2ccccc2Cl)c1=S,-6.13*,i,i,i,1.22,i
CCSc1nc2ccccc2n1Cc1cccc([N+](=O)[O-])c1,i,i,i,i,0.09,i
SMILES,MrgX1 antagonist,RGS4 inh,MrgX1 allo act,RGS4 act,Kir21 block,MrgX1 ag
COc1ccc(F)c(CN(C)CC2CCCN(CCc3ccc(F)cc3)C2)c1 (centres undefined),i,i,i,i,-9.75*,i
CCCCNC(=O)C1CCCN(S(=O)(=O)c2c(C)noc2/C=C/c2cccs2)C1 (centres undefined),i,i,i,i,1.13,i
COc1ccc(-c2cn(-c3ccc(Br)cc3)c3[n+]2CCS3)cc1,i,i,i,i,-0.73,i
O=C(N/N=C/c1ccc2cccc(OCc3ccccc3)c2n1)c1ccc(Cl)cc1,i,i,i,-9.92*,0.89,i
CC(=O)c1cnc2c(-c3ccccc3)cnn2c1C,i,i,i,i,-0.06,i
Cc1cc(Oc2nc3ccccn3c(=O)c2/C=C(\C#N)C(=O)NC2CCS(=O)(=O)C2)ccc1Cl (centres undefined),i,i,i,i,-1.18,i
CCOC(=O)N1CCN(S(=O)(=O)c2cc(Cl)c(OC)cc2Cl)CC1,i,i,i,i,0.89,i
O=C1c2ccccc2C(=O)C1c1ccccn1,i,i,i,i,0.12,i
O=C(NCc1ccc(F)cc1)c1nc(-c2cccs2)no1,i,i,i,i,-1.17,i
N=c1c2c(-c3ccccc3)c(-c3ccccc3)n(Cc3ccccc3)c2ncn1CCCn1ccnc1,i,i,i,i,-8.66*,i
COc1ccc(CNC(=O)COc2ccc(S(=O)(=O)N3CCCCC3)cc2Cl)cc1,i,i,i,-7.06*,-0.96,i
COc1ccccc1CNC(=O)CN(c1cccc([N+](=O)[O-])c1)S(C)(=O)=O,i,i,11*,i,0.01,i
COc1cccc(NC(=O)CNS(=O)(=O)c2ccc(Cl)cc2)c1,i,i,i,i,-4.24*,i
COc1ccc(NC(=S)N(Cc2ccc(Cl)cc2)Cc2ccc(C(=O)O)cc2)cc1Cl,-4.64*,i,i,i,2.15,i
CCOc1ccccc1CNS(=O)(=O)c1cc(-c2cc(C)no2)ccc1OC,i,i,i,i,-2.77,i
Cc1ccc(C)c(N2CCN(C(=O)c3ccc(CS(=O)Cc4cccc(Cl)c4)o3)CC2)c1 (centres undefined),i,i,i,-8.68*,0.11,i
COc1ccc(CCNC(=O)CN(c2cccc([N+](=O)[O-])c2)S(C)(=O)=O)cc1,i,i,i,i,1.06,i
O=c1c[n+]([O-])c2ccccc2n1OCc1c(F)cccc1F,i,i,i,i,-0.5,i
Cc1ccccc1OCc1nnc(SCc2cc(=O)[nH]c3ccccc23)o1,i,i,i,i,0.04,i
CCOc1ccc(NC(=O)CN(C)C(=O)CC(NC(=O)c2ccccc2)c2ccccc2)cc1OCC (centres undefined),i,i,i,i,0.58,35.6*
CC[n+]1c(/C=C/N(C)c2ccccc2)oc2ccccc21,i,i,i,i,-5.19,i
Cc1csc(NC(=O)CCS(=O)(=O)c2ccc(Br)cc2)n1,i,i,i,i,-4.32*,i
COCCCNC(=O)Cn1cc(C(=O)c2cccs2)c2ccccc21,i,i,i,i,-0.02,i

# Bioassay records deposited in PubChem BioAssay by Johns Hopkins Ion Channel Center.
